Measured values: ChEMBL document CHEMBL3244412, “Benzopyrones. 14. Synthesis and antiallergic properties of some N-tetrazolylcarboxamides and related compounds” (1978)
Converted amounts (≈) assume the structure as drawn.

Legend:
Homo sapiens [1] = organism: Homo sapiens; test: Antianaphylactic activity in human lung fragments assessed as inhibition of sheep anti-human IgE-induced histamine release at 18 ug/ml treated 10 mins prior to sheep anti-human IgE-challenge measured after 15 mins by superfusion assay relative to control; assay type: functional
Outline: (§1)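 Human lung fragments in Tyrode's solution were incubated with the compound for 10 min, then challenged with sheep anti-human IgE and centrifuged for 15 min after challenge. Free and residual histamine were measured by superfusion bioassay on atropine-treated guinea pig ileum. % release and % inhibition were calculated from net release. Values are means of three experiments, each in duplicate.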

Homo sapiens [2] = organism: Homo sapiens; test: Antianaphylactic activity in human lung fragments assessed as inhibition of sheep anti-human IgE-induced histamine release at 180 ug/ml treated 10 mins prior to sheep anti-human IgE-challenge measured after 15 mins by superfusion assay relative to control; assay type: functional; outline: as §1
Homo sapiens [3] = organism: Homo sapiens; test: Antianaphylactic activity in human lung fragments assessed as inhibition of sheep anti-human IgE-induced histamine release treated 10 mins prior to sheep anti-human IgE-challenge measured after 15 mins by superfusion assay; assay type: functional; outline: as §1
[4] = Antianaphylactic activity in rat mast cells assessed as inhibition of DNP-ovalbumin-induced histamine release after 15 mins by superfusion assay; assay type: functional; settings: Mast cell, 0.25 h, read-out: ED50 (the source's name)
Outline: (§2)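 Peritoneal and pleural cells from male albino rats were washed, sensitized with 1:10 rat reaginic anti-DNP-ovalbumin serum for 2 h at 37 °C, and resuspended at 1.2-1.7 × 10⁵ mast cells/mL. Compound and DNP-ovalbumin were added together and incubated for 15 min at 37 °C. Supernatant (free) and lysed-cell (residual) histamine were assayed by guinea pig ileum superfusion bioassay. Inhibition of net histamine release was used to derive EC50 from dose ranging against the reference compound.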

[5] = Antianaphylactic activity in rat mast cells assessed as inhibition of DNP-ovalbumin-induced histamine release after 15 mins by superfusion assay relative to 4-oxo-N-(5-tetrazolyl)-4H-l-benzopyran-2-carboxamide; assay type: functional, Mast cell; outline: as §2
Rattus norvegicus [6] = test: Antiallergic activity in rat assessed as inhibition of DNP-ovalbumin-induced passive cutaneous anaphylaxis at 1 mg/kg, iv after 30 mins relative to control; assay type: functional; settings: Rattus norvegicus, iv, 0.5 h
Outline: (§3)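 Female albino rats (groups of four) were shaved and sensitized by dorsal intradermal injection of 0.1 mL diluted rat reaginic anti-DNP-ovalbumin serum, raised with Bordetella pertussis adjuvant. After 48 h they were challenged iv with 2 mg DNP-ovalbumin in 0.5 mL 1% Evans blue/saline, with the compound given iv in aqueous solution at the same time. After 30 min, skin weals were scored visually on a 5-point scale; % inhibition was taken versus vehicle controls.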

Rattus norvegicus [7] = test: Antiallergic activity in iv dosed rat assessed as inhibition of DNP-ovalbumin-induced passive cutaneous anaphylaxis after 30 mins; assay type: functional; settings: 0.5 h; outline: as §3
Rattus norvegicus [8] = test: Antiallergic activity in po dosed rat assessed as inhibition of DNP-ovalbumin-induced passive cutaneous anaphylaxis administered 10 mins prior to DNP-ovalbumin-challenge; assay type: functional
Outline: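 This rat passive cutaneous anaphylaxis model used reaginic anti-DNP-ovalbumin serum given intradermally, iv DNP-ovalbumin with Evans blue 48 h later, and weal scoring. Rats were starved overnight and dosed orally with the compound in aqueous solution 10 min before iv antigen challenge. ED50 was calculated with 95% confidence limits, assuming a log-linear dose response.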

Homo sapiens [9] = organism: Homo sapiens; test: Antianaphylactic activity in human lung fragments assessed as inhibition of sheep anti-human IgE-induced histamine release at 0.18 ug/ml treated 10 mins prior to sheep anti-human IgE-challenge measured after 15 mins by superfusion assay relative to control; assay type: functional; outline: as §1
Homo sapiens [10] = organism: Homo sapiens; test: Antianaphylactic activity in human lung fragments assessed as inhibition of sheep anti-human IgE-induced histamine release at 1.8 ug/ml treated 10 mins prior to sheep anti-human IgE-challenge measured after 15 mins by superfusion assay relative to control; assay type: functional; outline: as §1

EC50 [4]: 0.08 µg/mL (≈ 0.311 µM)
SMILES: O=C(Nc1nnn[nH]1)c1cc(=O)c2ccccc2o1
inhibition (Homo sapiens [1]): 43.3%
inhibition (Homo sapiens [2]): 61.6%
inhibition (Homo sapiens [3]): Dose-dependent effect
fold change (potency relative to reference compound) [5]: 1
inhibition in vivo at 1 mg/kg (Rattus norvegicus [6]): 100%
ED50 (Rattus norvegicus [7]): 0.037 mg/kg
ED50 (Rattus norvegicus [8]): 21 mg/kg
inhibition (Homo sapiens [9]): 5%
inhibition (Homo sapiens [10]): 46.4%
